pIC50: −log10 of the molar value. In brackets after ≈: the same amount, converted by molar mass. Activity calls are given as the source filed them.
Legend:
[1] = Protein binding in cynomolgus monkey plasma assessed as unbound fraction at 1 uM by micro-equilibrium dialysis based LC-MS/MS analysis; type: ADME, cell-free, Macaca fascicularis
Summary of the method: (§1)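 Equilibrium dialysis of pooled rat or cynomolgus plasma against Soerensen buffer pH 7.4, 12–14 kDa cut-off membrane. Compounds tested in cassettes of 2–5 at 1 μM initial total concentration, with diazepam as control. Dialysis 5 hr at 37 °C under 5% CO₂. Unbound percentage by LC/MS-MS.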

[2] = Permeability of the compound measured at 18 hrs by PAMPA; type: ADME; conditions: read-out: permeability
Summary of the method: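 PAMPA sandwich format. Donor: compound diluted to 150 μM (DMSO <2%) in 0.05 M MOPSO pH 6.5 with 0.5% glycocholic acid. Acceptor: 0.05 M MOPSO pH 6.5. Membrane of 10% egg lecithin with 0.5% cholesterol in dodecane. Donor measured at start; acceptor and donor measured at ~18 hr.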

[3] = Oral bioavailability in cynomolgus monkey; type: ADME, organism-based, Macaca fascicularis; conditions: in vivo
[4] = Solubility of the compound in phosphate buffer at pH 6.5 shaken for 2 hrs followed by overnight incubation; type: physicochemical
Summary of the method: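 Lyophilisation solubility assay run in duplicate from 10 mM DMSO stock. DMSO evaporated and residue redissolved in 0.05 M phosphate, pH 6.5. Stirred 1 hr, shaken 2 hr, left overnight, then filtered. Filtrate and a 1/10 dilution analysed by HPLC-UV against a four-point calibration.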

[5] = target: T1, Cytochrome P450 11B2, mitochondrial (Homo sapiens, UniProt P19099); assay: Inhibition of CYP11B2 in H295R cell assessed as reduction in 18-hyroxycorticosterone by LC/MS-MS method
T1 sequence (P19099 whole entry): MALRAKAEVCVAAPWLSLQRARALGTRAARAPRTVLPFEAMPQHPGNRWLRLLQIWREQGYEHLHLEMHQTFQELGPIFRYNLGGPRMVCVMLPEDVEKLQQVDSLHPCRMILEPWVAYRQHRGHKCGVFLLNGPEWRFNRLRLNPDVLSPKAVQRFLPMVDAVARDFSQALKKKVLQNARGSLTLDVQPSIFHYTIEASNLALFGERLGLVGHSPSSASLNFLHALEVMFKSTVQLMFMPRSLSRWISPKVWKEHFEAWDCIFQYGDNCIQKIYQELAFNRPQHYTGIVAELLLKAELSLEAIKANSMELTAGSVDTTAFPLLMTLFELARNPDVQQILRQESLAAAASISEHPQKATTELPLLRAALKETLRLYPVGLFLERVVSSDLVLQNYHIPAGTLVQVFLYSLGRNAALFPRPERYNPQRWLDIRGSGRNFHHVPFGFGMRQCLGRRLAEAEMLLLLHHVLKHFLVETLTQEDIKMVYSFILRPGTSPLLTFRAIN

[6] = Free plasma concentration in cynomolgus monkey at 0.1 mg/kg; type: ADME, organism-based, Macaca fascicularis; conditions: in vivo
Summary of the method: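 Cynomolgus monkeys, 2 per group, given single oral doses of 0.01, 0.1, 1 or 10 mg/kg as a suspension in hydroxyethylcellulose/polysorbate 80/parabens vehicle, 2 mL/kg. Synacthen 14.5 µg/kg given i.m. at 1 hr. Plasma compound levels by LC/MS-MS. Average free exposure calculated from AUC0-7hr and corrected for plasma protein binding.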

[7] = Dose normalized AUC in cynomolgus monkey; type: ADME, Macaca fascicularis; conditions: in vivo
[8] = Protein binding in rat plasma assessed as unbound fraction at 1 uM by micro-equilibrium dialysis based LC-MS/MS analysis; type: ADME, cell-free; summary of the method: as §1
Cynomolgus monkey = assay: In vivo inhibition of CYP11B2 in cynomolgus monkey assessed as reduction in ACTH-induced corticosterone at 0.01 to 10 mg/kg, po preincubated for 1 hr followed by ACTH challenge and measured after 60 mins by LC/MS-MS analysis; type: functional, organism-based; conditions: Macaca fascicularis
Summary of the method: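 Cynomolgus monkeys preselected as Synacthen responders (at least 2-fold rise in aldosterone, cortisol and corticosterone). Two animals per group. Oral vehicle or compound at 0.01–10 mg/kg in hydroxyethylcellulose/polysorbate 80/paraben suspension (2 mL/kg) at T=0, then 14.5 µg/kg Synacthen i.m. at 1 hr. EDTA blood drawn from -5 min to 24 h. Plasma steroids measured by LC/MS-MS; data shown 60 min after challenge.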

fraction unbound at 1 µM [1]: 0.138 | Papp at 18 h [2]: 4.17 ×10⁻⁶ cm/s | bioavailability [3]: 19% | solubility at 2 h [4]: 78 µg/mL (≈ 179 µM) | pIC50 [5]: > 9.00 | Cp(f) [6]: 0.825 ng/mL | AUC/dose [7]: 1085 kg·ng·h/mL/mg | fraction unbound at 1 µM [8]: 0.052
Compound: CCS(=O)(=O)N1CC(Oc2cncc(N3C(=O)c4ccc(Cl)cc4C3(C)C)c2)C1
inhibition (Cynomolgus monkey): inactive

Source: ChEMBL document CHEMBL4616681, “Discovery of 3-Pyridyl Isoindolin-1-one Derivatives as Potent, Selective, and Orally Active Aldosterone Synthase (CYP11B2) Inhibitors” (J Med Chem, 2020)
